For one assay, the system named is Plasmodium falciparum. The assay is described as follows: Antimalarial activity against chloroquine-resistant Plasmodium falciparum K1. Type of assay: functional, organism-based.
Assay [1] in a line: Induction of heme alkylation of Fe(II) heme assessed as adduct A472 absorbance change at completion of reaction at 10 uM in presence of 50% ACN-H2O with excess sodium dithionite under argon at 20 degC by spectrophotometry. An outline of the steps:
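Reduced heme made from hemin (10 μM final) in 50% ACN-water (from 0.5 mM stock in 0.1 M NaOH) with excess sodium dithionite, argon-purged sealed cell, stirred at 20°C; peroxide added to 10 μM final. Product formation followed as A472, normalized to initial 418 nm heme absorbance; taken at completion (t = 30 s). n = 3.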

The nature of assay [2]: Induction of heme alkylation of Fe(II) heme assessed as loss of heme at 10 uM in presence of 50% ACN-H2O with excess sodium dithionite under argon at 20 degC by spectrophotometry. An outline of the steps: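 Fe(II) heme (10 μM final; hemin reduced by excess sodium dithionite) in 50% ACN-water under continuous argon, 20°C, stirred; reaction started with peroxide at 10 μM final. Soret absorbance (418 nm) read every 0.1 s, converted to heme concentration via linear calibration (ε = 1.26 × 10⁵ M⁻¹ cm⁻¹); heme loss measured at completion (t = 30 s). n = 3.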

As to `CC(C)(C)[C@H]1CC[C@]2(CC1)OO[C@]1(O2)C2CC3CC(C2)CC1C3`, the half-inhibitory concentration (IC50) with Plasmodium falciparum was 200 nM. Further, the deltaA in assay [1] amounted to 0.25. Besides, the inhibition in assay [2] came out at 34%.
The corresponding values for `C[C@@]1(c2ccccc2)OOC2(O1)C1CC3CC(C1)CC2C3` (stereo partly drawn) are 10 nM, 0.63 and 67%.
With `CC1(C)CC[C@]2(CC1)OO[C@]1(O2)C2CC3CC(C2)CC1C3`, in the assay with Plasmodium falciparum, the IC50 was determined as 7.9 nM. In assay [1], the deltaA came to 0.77. Besides, the inhibition in assay [2] came to 82%.
Take `OC[C@H]1CC[C@@]2(CC1)OO[C@@]1(O2)C2CC3CC(C2)CC1C3`: in the assay with Plasmodium falciparum, the 50% inhibitory concentration (IC50) was determined as 2.6 nM. For the same compound, the deltaA in assay [1] was found to be 0.78. Besides, the inhibition in assay [2] was found to be 83%.
The corresponding values for `O=C1CCC2(CC1)OOC1(O2)C2CC3CC(C2)CC1C3` (stereo not drawn) are 1.7 nM, 0.88 and 81%.
In the case of `c1ccc(C2(c3ccccc3)CCC3(CC2)OOC2(O3)C3CC4CC(C3)CC2C4)cc1` (stereo not drawn), in assay [1], the deltaA is 0.1. Moreover, the inhibition in assay [2] was 11%.
In the assay with Plasmodium falciparum, `O=S(=O)(O)OC[C@H]1CC[C@]2(CC1)OO[C@]1(O2)C2CC3CC(C2)CC1C3` showed an IC50 of 250 nM. Besides, the deltaA in assay [1] amounted to 0.85. Also, the inhibition in assay [2] stood at 81%.
The corresponding values for `O=C(O)[C@H]1CC[C@]2(CC1)OO[C@]1(O2)C2CC3CC(C2)CC1C3` are 49 nM, 0.89 and 74%.
`O=C1C2CC3CC1CC(C2)[C@]31OO[C@@]2(CCCCC2)O1`: in the assay with Plasmodium falciparum, the half-maximal inhibitory concentration (IC50) worked out at 20 nM. The deltaA in assay [1] worked out at 0.57. For the same compound, in assay [2], the inhibition came out at 61%.
Take `C1CCC2(CC1)OOC1(O2)C2CC3CC(C2)CC1C3` (stereo not drawn): in the assay with Plasmodium falciparum, the IC50 came to 3.8 nM. Moreover, the deltaA in assay [1] was found to be 0.84. Also, the inhibition in assay [2] was found to be 86%.
The corresponding values for `c1ccc([C@H]2CC[C@]3(CC2)OO[C@]2(O3)C3CC4CC(C3)CC2C4)cc1` are 6.5 nM, 0.79 and 77%.
As to `C1CCC2(CC1)OOC1(CCCCC1)O2`, in assay [1], the deltaA amounted to 0.03. In addition, in assay [2], the inhibition is 17%.
As for `CO[C@H]1O[C@@H]2O[C@@]3(C)CC[C@H]4[C@H](C)CC[C@@H]([C@H]1C)[C@@]24OO3`, the inhibition in assay [2] came out at 24%.
For the compound `Clc1ccc([C@H]2CC[C@]3(CC2)OO[C@]2(O3)C3CC4CC(C3)CC2C4)cc1`, half-maximal inhibition with Plasmodium falciparum (IC50) was put at 20 nM. The deltaA in assay [1] came to 0.84. In addition, in assay [2], the inhibition came to 84%.
With `C[C@H]1[C@H](OC(=O)CCC(=O)O)O[C@@H]2O[C@@]3(C)CC[C@H]4[C@H](C)CC[C@@H]1[C@@]24OO3` [ARTESUNATE], in the assay on Plasmodium falciparum, the IC50 was 3.2 nM. In assay [1], the deltaA is 0.39. Moreover, the inhibition in assay [2] worked out at 44%.
As for `CC(C)(O)[C@H]1CC[C@]2(CC1)OO[C@]1(O2)C2CC3CC(C2)CC1C3`, half-maximal inhibition with Plasmodium falciparum (IC50) was put at 210 nM. Moreover, the deltaA in assay [1] came out at 0.23. In addition, in assay [2], the inhibition came to 30%.
With `C[C@@H]1CC[C@H]2[C@@H](C)C(=O)O[C@@H]3O[C@@]4(C)CC[C@@H]1[C@]32OO4`, in assay [1], the deltaA came to 0.12. In assay [2], the inhibition was found to be 15%.
The like results for `CC(C)(N)CNC(=O)C[C@H]1CC[C@]2(CC1)OO[C@]1(O2)C2CC3CC(C2)CC1C3` were, in that order, 0.89 and 83%.
In the case of `OC[C@H]1CC[C@]2(CC1)OO[C@]1(O2)C2CC3CC(C2)CC1C3`, in the assay with Plasmodium falciparum, the IC50 was 2.8 nM. Further, the deltaA in assay [1] turned out to be 0.89. The inhibition in assay [2] stood at 83%.
The like results for `c1ccc([C@@H]2OOC3(O2)C2CC4CC(C2)CC3C4)cc1` (stereo partly drawn) were, in that order, 1500 nM, 0.13 and 16%.
`CCC[C@H]1CC[C@]2(CC1)OO[C@]1(O2)C2CC3CC(C2)CC1C3` displayed a half-inhibitory concentration (IC50) with Plasmodium falciparum of 3.6 nM. The deltaA in assay [1] amounted to 0.8. For the same compound, the inhibition in assay [2] is 85%.
In the assay on Plasmodium falciparum, `O=C(O)C[C@H]1CC[C@]2(CC1)OO[C@]1(O2)C2CC3CC(C2)CC1C3` returned an IC50 of 110 nM. Further, in assay [1], the deltaA was found to be 0.87. The inhibition in assay [2] turned out to be 83%.
Take `NC[C@H]1CC[C@]2(CC1)OOC1(O2)C2CC3CC(C2)CC1C3` (stereo partly drawn): the deltaA in assay [1] came out at 0.87. Also, the inhibition in assay [2] was 83%.
As for `C1CC[C@]2(CC1)OO[C@]1(O2)C2CCCC1CCC2`, in the assay on Plasmodium falciparum, inhibition was half-maximal at 340 nM (IC50). Also, in assay [1], the deltaA turned out to be 0.03. For the same compound, the inhibition in assay [2] was 9%.
`C[C@H]1[C@@H](O)O[C@@H]2O[C@@]3(C)CC[C@H]4[C@H](C)CC[C@@H]1[C@@]24OO3` [ARTENIMOL]: the half-maximal inhibitory concentration (IC50) with Plasmodium falciparum is 0.77 nM. Moreover, the deltaA in assay [1] was 0.22. The inhibition in assay [2] worked out at 28%.

These data come from ChEMBL document CHEMBL1255309, “Relationship between antimalarial activity and heme alkylation for spiro- and dispiro-1,2,4-trioxolane antimalarials” (Antimicrob Agents Chemother, 2008).
